ChEMBL document CHEMBL1147099, “In vitro and in vivo antibacterial activities of heteroaryl isothiazolones against resistant gram-positive pathogens” (Antimicrob Agents Chemother, 2007)
In brackets after ≈: the same amount, converted by molar mass.

Columns and labels:
Format in all cases: functional
Staphylococcus aureus [1] = assay: Antibacterial activity against ethidium bromide-resistant Staphylococcus aureus BSA643 after 24 hrs by broth microdilution method; conditions: BSA643, 24 h
Outline: (§1)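 Broth microdilution per CLSI in cation-adjusted Mueller-Hinton II broth, final inoculum approximately 5 × 10^5 CFU/ml. Plates were incubated aerobically at 35 to 37°C for 24 h. MIC was the lowest concentration giving no visible growth. Reserpine, where used, was at a final concentration of 20 μg/ml.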

Staphylococcus aureus [2] = assay: Antibacterial activity against ethidium bromide-resistant Staphylococcus aureus Mu50 after 24 hrs by broth microdilution method; conditions: Mu50, 24 h; outline: as §1
Staphylococcus aureus [3] = assay: Antibacterial activity against […] Staphylococcus aureus ATCC 29213 after 24 hrs by broth microdilution method; conditions: ATCC 29213, 24 h; outline: as §1
Staphylococcus aureus [4] = assay: Antibacterial activity against ethidium bromide-resistant Staphylococcus aureus BSA678 after 24 hrs by broth microdilution method; conditions: BSA678, 24 h; outline: as §1
Staphylococcus aureus [5] = assay: Antibacterial activity against ethidium bromide-resistant Staphylococcus aureus Mu50 in presence of 20 ug/ml reserpine after 24 hrs by broth microdilution method; conditions: Mu50, 24 h; outline: as §1
Staphylococcus aureus [6] = assay: Antibacterial activity against […] Staphylococcus aureus ATCC 29213 in presence of 20 ug/ml reserpine after 24 hrs by broth microdilution method; conditions: ATCC 29213, 24 h; outline: as §1
Cutibacterium acnes = assay: Antibacterial activity against Propionibacterium acnes
Outline: (§2)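 Anaerobes by CLSI agar dilution on brucella agar with hemin, vitamin K and 5% laked sheep blood; inoculum from 24-h enriched blood agar colonies resuspended in brucella broth to 0.5 McFarland. Plates incubated anaerobically at 35–37°C for 48 h.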

Bacteroides fragilis = assay: Antibacterial activity against Bacteroides fragilis by agar dilution method; outline: as §2
Klebsiella pneumoniae = assay: Antibacterial activity against Klebsiella pneumoniae
Outline: (§3)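 Aerobic isolates run by CLSI broth microdilution in cation-adjusted Mueller-Hinton II broth (streptococci plus 2–5% lysed horse blood), about 5 × 10^5 CFU/ml final; 24 h at 35–37°C aerobically; MIC read as lowest concentration without visible growth.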

Peptostreptococcus sp. = assay: Antibacterial activity against Peptostreptococcus sp. by agar dilution method; outline: as §2
Clostridioides difficile = assay: Antibacterial activity against Clostridium difficile by agar dilution method; outline: as §2
Escherichia coli = assay: Antibacterial activity against Escherichia coli after 24 hrs by broth microdilution method
Outline: (§4)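 CLSI broth microdilution in cation-adjusted Mueller-Hinton II broth, final inoculum about 5 × 10^5 CFU/ml for most strains; streptococci supplemented with 2–5% lysed horse blood, H. influenzae in Haemophilus test medium. Aerobic incubation at 35–37°C for 24 h; MIC = lowest concentration with no visible growth.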

Enterobacter sp. = assay: Antibacterial activity against Enterobacter sp.; outline: as §3
Acinetobacter baumannii = assay: Antibacterial activity against Acinetobacter baumannii after 24 hrs by broth microdilution method; outline: as §4
[7] = test system: Mycoplasmoides pneumoniae; assay: Antibacterial activity against Mycoplasma pneumoniae after 24 hrs by broth microdilution method
Neisseria meningitidis = assay: Antibacterial activity against Neisseria meningitidis after 24 hrs by broth microdilution method; outline: as §4
Streptococcus viridans = assay: Antibacterial activity against Streptococcus viridans after 24 hrs by broth microdilution method; outline: as §4
Haemophilus influenzae = assay: Antibacterial activity against Haemophilus influenzae after 24 hrs by broth microdilution method; outline: as §4
Enterococcus faecalis = assay: Antibacterial activity against Enterococcus faecalis; outline: as §3
Enterococcus faecium = assay: Antibacterial activity against Enterococcus faecium; outline: as §3
Streptococcus pyogenes = assay: Antibacterial activity against Streptococcus pyogenes; outline: as §3
Moraxella catarrhalis = assay: Antibacterial activity against Moraxella catarrhalis after 24 hrs by broth microdilution method; outline: as §4
Legionella pneumophila = assay: Antibacterial activity against Legionella pneumophila after 24 hrs by broth microdilution method
Staphylococcus aureus [8] = assay: Antibacterial activity against methicillin-susceptible Staphylococcus aureus after 24 hrs by broth microdilution method; outline: as §1
Staphylococcus aureus [9] = assay: Antibacterial activity against methicillin-resistant Staphylococcus aureus after 24 hrs by broth microdilution method; outline: as §1
Streptococcus pneumoniae = assay: Antibacterial activity against Streptococcus pneumoniae by agar dilution method
Pseudomonas aeruginosa = assay: Antibacterial activity against Pseudomonas aeruginosa after 24 hrs by broth microdilution method; outline: as §4
Neisseria gonorrhoeae = assay: Antibacterial activity against Neisseria gonorrhoeae after 24 hrs by broth microdilution method; outline: as §4

CO/N=C1\CN(c2nc3c(cc2F)c(=O)c(C(=O)O)cn3C2CC2)CC1CN (stereo not given) [GEMIFLOXACIN]
MIC (Staphylococcus aureus [1]): 32 µg/mL (≈ 82.2 µM) | MIC (Staphylococcus aureus [2]): 4 µg/mL (≈ 10.3 µM) | MIC (Staphylococcus aureus [3]): 0.03 µg/mL (≈ 0.077 µM) | MIC (Staphylococcus aureus [4]): 64 µg/mL (≈ 164 µM)

CC[n+]1c(-c2ccccc2)c2cc(N)ccc2c2ccc(N)cc21.[Br-] [HOMIDIUM BROMIDE]
MIC (Staphylococcus aureus [5]): 64 µg/mL | MIC (Staphylococcus aureus [1]): 16 µg/mL | MIC (Staphylococcus aureus [2]): 64 µg/mL | MIC (Staphylococcus aureus [6]): 0.03 µg/mL | MIC (Staphylococcus aureus [3]): 4 µg/mL | MIC (Staphylococcus aureus [4]): 4 µg/mL

C[C@@H](O)[C@H]1C(=O)N2C(C(=O)O)=C(SCCNC=N)C[C@H]12 [IMIPENEM ANHYDROUS]
MIC50 (Cutibacterium acnes): 0.06 µg/mL (≈ 0.2 µM) | MIC90 (Cutibacterium acnes): 0.06 µg/mL (≈ 0.2 µM) | MIC50 (Bacteroides fragilis): 0.25 µg/mL (≈ 0.835 µM) | MIC90 (Bacteroides fragilis): 0.25 µg/mL (≈ 0.835 µM) | MIC50 (Klebsiella pneumoniae): 0.5 µg/mL (≈ 1.67 µM) | MIC90 (Klebsiella pneumoniae): 1 µg/mL (≈ 3.34 µM) | MIC50 (Peptostreptococcus sp.): 0.06 µg/mL (≈ 0.2 µM) | MIC90 (Peptostreptococcus sp.): 0.25 µg/mL (≈ 0.835 µM) | MIC50 (Clostridioides difficile): 4 µg/mL (≈ 13.4 µM) | MIC90 (Clostridioides difficile): 4 µg/mL (≈ 13.4 µM) | MIC50 (Escherichia coli): 0.5 µg/mL (≈ 1.67 µM) | MIC90 (Escherichia coli): 0.5 µg/mL (≈ 1.67 µM) | MIC50 (Enterobacter sp.): 1 µg/mL (≈ 3.34 µM) | MIC90 (Enterobacter sp.): 2 µg/mL (≈ 6.68 µM) | MIC50 (Acinetobacter baumannii): 1 µg/mL (≈ 3.34 µM) | MIC90 (Acinetobacter baumannii): > 16 µg/mL

C[C@H]1COc2c(N3CCN(C)CC3)c(F)cc3c(=O)c(C(=O)O)cn1c23.C[C@H]1COc2c(N3CCN(C)CC3)c(F)cc3c(=O)c(C(=O)O)cn1c23.O [LEVOFLOXACIN]
MIC [7]: 0.5 µg/mL | MIC50 (Neisseria meningitidis): ≤ 0.12 µg/mL | MIC90 (Neisseria meningitidis): ≤ 0.12 µg/mL | MIC50 (Streptococcus viridans): 1 µg/mL | MIC90 (Streptococcus viridans): 1 µg/mL | MIC50 (Haemophilus influenzae): 0.015 µg/mL | MIC90 (Haemophilus influenzae): 0.03 µg/mL | MIC50 (Enterococcus faecalis): 16 µg/mL | MIC90 (Enterococcus faecalis): > 16 µg/mL | MIC50 (Enterococcus faecium): > 16 µg/mL | MIC90 (Enterococcus faecium): > 16 µg/mL | MIC50 (Streptococcus pyogenes): 0.5 µg/mL | MIC90 (Streptococcus pyogenes): 1 µg/mL | MIC50 (Moraxella catarrhalis): 0.03 µg/mL | MIC90 (Moraxella catarrhalis): 0.06 µg/mL | MIC50 (Klebsiella pneumoniae): > 0.25 µg/mL | MIC90 (Klebsiella pneumoniae): > 2 µg/mL | MIC (Legionella pneumophila): 0.015 µg/mL | MIC50 (Staphylococcus aureus [8]): 0.25 µg/mL | MIC90 (Staphylococcus aureus [8]): > 16 µg/mL | MIC50 (Staphylococcus aureus [9]): 16 µg/mL | MIC50 (Escherichia coli): 0.03 µg/mL | MIC50 (Enterobacter sp.): 0.03 µg/mL | MIC90 (Enterobacter sp.): 0.5 µg/mL | MIC50 (Acinetobacter baumannii): 0.25 µg/mL | MIC90 (Acinetobacter baumannii): > 8 µg/mL | MIC50 (Streptococcus pneumoniae): 1 µg/mL | MIC90 (Streptococcus pneumoniae): 1 µg/mL | MIC50 (Pseudomonas aeruginosa): 0.5 µg/mL | MIC90 (Pseudomonas aeruginosa): > 8 µg/mL

C[C@@H](O)[C@H]1C(=O)N2C(C(=O)O)=C(S[C@@H]3CN[C@H](C(=O)N(C)C)C3)[C@H](C)[C@H]12 [MEROPENEM]
MIC50 (Neisseria meningitidis): 0.008 µg/mL (≈ 0.0209 µM) | MIC90 (Neisseria meningitidis): 0.015 µg/mL (≈ 0.0391 µM)

Cc1ncc([N+](=O)[O-])n1CCO [METRONIDAZOLE]
MIC50 (Cutibacterium acnes): > 64 µg/mL | MIC90 (Cutibacterium acnes): > 64 µg/mL | MIC50 (Clostridioides difficile): 0.5 µg/mL (≈ 2.92 µM) | MIC90 (Clostridioides difficile): 0.5 µg/mL (≈ 2.92 µM)

CN(C)c1ccc(O)c2c1C[C@H]1C[C@H]3[C@H](N(C)C)C(O)=C(C(N)=O)C(=O)[C@@]3(O)C(O)=C1C2=O [MINOCYCLINE]
MIC50 (Neisseria meningitidis): 0.12 µg/mL (≈ 0.262 µM) | MIC90 (Neisseria meningitidis): 0.12 µg/mL (≈ 0.262 µM)

Cc1onc(-c2ccccc2)c1C(=O)N[C@@H]1C(=O)N2[C@@H]1SC(C)(C)[C@@H]2C(=O)O [OXACILLIN]
MIC50 (Staphylococcus aureus [8]): 0.5 µg/mL (≈ 1.25 µM) | MIC90 (Staphylococcus aureus [8]): 0.5 µg/mL (≈ 1.25 µM) | MIC50 (Staphylococcus aureus [9]): > 16 µg/mL | MIC90 (Staphylococcus aureus [9]): > 16 µg/mL

CN(C)[C@@H]1C(O)=C(C(N)=O)C(=O)[C@@]2(O)C(O)=C3C(=O)c4c(O)cccc4[C@@](C)(O)[C@H]3C[C@@H]12 [TETRACYCLINE]
MIC50 (Neisseria gonorrhoeae): 0.25 µg/mL (≈ 0.563 µM) | MIC90 (Neisseria gonorrhoeae): 1 µg/mL (≈ 2.25 µM)
